Screens deposited in PubChem by several laboratories.
Only a selection was taken, and hits are over-represented in it overall.
S1P3 antag – antagonists of human S1P3 receptor. Q99500. 0.27% of 170,000 active. inhibition, % at 4.98 µM. CHO S1P3 NFAT-BLA reporter, FRET fluorescence, antagonist mode. AID 485;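 active means inhibition above the plate cutoff, the mean inhibition of test wells on that plate plus 3 SD, cut at about 28% in these data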;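 further: cells challenged with S1P at its EC80 of 0.8 µM; blue over green emission ratio from cleaved BLA substrate after 4 h stimulation; 0% = S1P-stimulated wells and 100% = unstimulated DMSO-only wells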
S1P4 ag – activates the human S1P4 receptor | activation, % at 4.98 µM | 0.35% of 220,000 active | O95977 | S1P4-expressing cell line, agonist reporter assay; in the data active means activation above about 11%;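 further: 0% = DMSO vehicle and 100% = reference agonist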
L major viab – Leishmania major promastigote growth inhibition; inhibition, % at 10 µM; Leishmania major promastigotes, resazurin fluorescence viability; AID 1063; 9% of 200,000 active; in the data active means inhibition above about 50%;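 further: promastigotes grown with compound for 44 hours at 28 °C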
S1P4 antagonist – human S1P4 receptor antagonism; O95977; 0.26% of 220,000 active; inhibition, % at 4.98 µM; S1P4-expressing cells, antagonist mode, reporter read-out; in the data active means inhibition above about 29%;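 further: 0% = wells stimulated with agonist and 100% = vehicle wells without agonist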
MDM2 E3 inh – Mdm2 E3 ligase (human) inhibition; Q00987; AID 1230; signal enhancement, % at 5 µM; cell-based MDM2 ubiquitination luciferase reporter, 2 h; 0 = plate control, 100 = twice control, blank-subtracted; 0.11% of 210,000 active;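 active means signal enhancement of 30% or more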;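 further: luminescence tracks abundance of the self-degrading MDM2-luciferase fusion protein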
Target sequence (Q00987 whole entry, looked up, the tested form may be a part): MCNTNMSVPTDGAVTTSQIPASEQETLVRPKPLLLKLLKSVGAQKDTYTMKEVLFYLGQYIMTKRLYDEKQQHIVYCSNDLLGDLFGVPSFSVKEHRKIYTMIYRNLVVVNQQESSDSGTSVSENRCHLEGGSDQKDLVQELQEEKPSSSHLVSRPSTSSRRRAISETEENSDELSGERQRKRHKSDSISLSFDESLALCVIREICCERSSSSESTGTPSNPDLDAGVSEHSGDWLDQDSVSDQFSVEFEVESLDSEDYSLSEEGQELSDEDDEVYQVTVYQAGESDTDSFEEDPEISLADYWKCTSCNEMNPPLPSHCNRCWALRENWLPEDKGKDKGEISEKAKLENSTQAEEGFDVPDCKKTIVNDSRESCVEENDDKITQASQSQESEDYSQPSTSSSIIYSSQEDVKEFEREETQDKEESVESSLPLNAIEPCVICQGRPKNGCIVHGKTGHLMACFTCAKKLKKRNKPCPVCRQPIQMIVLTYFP
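Assay system: stable mammalian line carrying autodegrading MDM2–luciferase fusion reporter; Input: 2000 cells in each well; Compound dosing: single-point 5 µM; Schedule: 2 h compound exposure at 37 °C; Signal: SteadyLite luciferase luminescence after 15 min room-temperature reagent incubation; Evaluation: % luminescence enhancement versus blank-corrected plate control mean; Benchmarks: plate controls and plate blanks.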
Starred values were filed as active, the others as inactive.

How did C=CCn1c(SCC#N)nc2c(c1=O)C(C)(C)Cc1ccccc1-2 do in these assays?
S1P4 ag: -1; L major viab: 96*; S1P4 antagonist: 4; MDM2 E3 inh: -30

What do the screens show for `CC1=NN(c2ccccc2)C(=O)/C1=C/c1cn(C)c2ccccc12`?
S1P3 antag: -9; S1P4 ag: 0; S1P4 antagonist: 1; MDM2 E3 inh: -11

How did COc1cccc2cc(C(C)N(CCCN3CCOCC3)C(=S)Nc3ccc(C)cc3)oc12 (stereo not given) do in these assays?
S1P3 antag: -12; S1P4 ag: -1; L major viab: 19; S1P4 antagonist: -1; MDM2 E3 inh: -16

Results for CCOC(=O)c1cc(-c2ccccc2)sc1NC(=O)COC(=O)c1ccc(Cl)c(S(N)(=O)=O)c1 ?
S1P3 antag: -12; S1P4 ag: -2; L major viab: 91*; S1P4 antagonist: -5; MDM2 E3 inh: -4

What do the screens show for `O=C(CN1C(=O)C2CCCCC2C1=O)Nc1nccs1` (stereo not given)?
S1P3 antag: -2; S1P4 ag: -1; L major viab: 4; S1P4 antagonist: -4; MDM2 E3 inh: -32

What do the screens show for `CN1C(=O)c2ccc(NC(=O)CCS(=O)(=O)c3ccccc3)cc2C1=O`?
S1P3 antag: -28; S1P4 ag: 0; L major viab: -4; S1P4 antagonist: -9; MDM2 E3 inh: -6

What do the screens show for `CC1(C)CC(=O)/C(=C\c2cccc([N+](=O)[O-])c2)C(C)(C)N1`?
S1P3 antag: 11; S1P4 ag: 4; L major viab: 100*; S1P4 antagonist: 3; MDM2 E3 inh: -7

What do the screens show for `CCCOc1ccc(N2C(=O)CC(SCc3nc4ccccc4[nH]3)C2=O)cc1` (stereo not given)?
S1P3 antag: 9; S1P4 ag: -2; L major viab: -2; S1P4 antagonist: 18; MDM2 E3 inh: -93

How did Cc1ccc(NC(=S)N(CCCN2CCCC2)Cc2cccn2Cc2ccc(Cl)cc2)cc1Cl do in these assays?
S1P3 antag: -8; S1P4 ag: 0; L major viab: 100*; S1P4 antagonist: 1; MDM2 E3 inh: 6

How did CCOC(=O)c1cc(C#N)c(N2CCN(C)CC2)nc1-c1ccccc1 do in these assays?
S1P3 antag: -13; S1P4 ag: -2; L major viab: 89*; S1P4 antagonist: -25; MDM2 E3 inh: -9

What do the screens show for `O=C(Cc1cccs1)N/N=C\c1ccc([N+](=O)[O-])s1`?
S1P3 antag: 15; S1P4 ag: -1; L major viab: 100*; S1P4 antagonist: 6

What do the screens show for `O=C(COc1ccccc1)n1nc(-c2ccc(Cl)cc2)nc1NCc1ccco1`?
S1P3 antag: -2; S1P4 ag: 1; L major viab: 5; S1P4 antagonist: -23; MDM2 E3 inh: -1

Results for Clc1ccc(N=C2SCCS2)cc1 ?
S1P3 antag: -8; S1P4 ag: -4; S1P4 antagonist: -9; MDM2 E3 inh: 1

What do the screens show for `CCC(C)N(C(=O)CSc1ccc(NC(C)=O)cc1)C1CCS(=O)(=O)C1` (stereo not given)?
S1P3 antag: -15; S1P4 ag: 1; L major viab: 0; S1P4 antagonist: -10; MDM2 E3 inh: -14

How did CCOC(=O)N1CCN(c2c(NCCCN3CCCCCC3)c(=O)c2=O)CC1 do in these assays?
S1P4 ag: 1; L major viab: -1; S1P4 antagonist: -24; MDM2 E3 inh: -16

Results for Cc1ccc2[nH]c3c(c2c1)CN(C(=O)CN1CCN(Cc2ccc4c(c2)OCO4)CC1)CC3 ?
S1P3 antag: 12; S1P4 ag: 1; L major viab: 95*; S1P4 antagonist: -2; MDM2 E3 inh: -21

How did CCc1cccc2c(C(=S)N3CCCC3)c[nH]c12 do in these assays?
S1P3 antag: -2; S1P4 ag: 2; L major viab: -3; S1P4 antagonist: -5; MDM2 E3 inh: -3

Results for O=S(=O)(c1ccc(Cl)cc1)N1CCC(O)(CN2CCN(Cc3ccccc3)CC2)CC1 ?
S1P3 antag: 6; S1P4 ag: 0; L major viab: 100*; S1P4 antagonist: -3; MDM2 E3 inh: 4

How did COc1ccc(C(=O)Nc2nc(-c3ccc([N+](=O)[O-])cc3)c(-c3ccccc3)s2)cc1 do in these assays?
S1P4 ag: 2; L major viab: 68*; S1P4 antagonist: -17

Results for CCOC(=O)C1=C(O)C(=O)N(c2ccc(S(N)(=O)=O)cc2)C1c1ccc(Br)cc1 (stereo not given) ?
S1P3 antag: -17; S1P4 ag: 1; S1P4 antagonist: -8; MDM2 E3 inh: -16

Results for COCCCNC(=O)c1oc2ccc(S(=O)(=O)N(C)C3CCCCC3)cc2c1C ?
S1P4 ag: -1; L major viab: 97*; S1P4 antagonist: 2; MDM2 E3 inh: -15

What do the screens show for `COc1ccc2nc3sc(C(=O)NCc4cccs4)c(N)c3cc2c1`?
S1P3 antag: 54*; S1P4 ag: 0; L major viab: 6; S1P4 antagonist: -1; MDM2 E3 inh: -2

What do the screens show for `Cc1cc(C(=O)Nc2ncn[nH]2)ccc1[N+](=O)[O-]`?
S1P3 antag: 3; S1P4 ag: -1; L major viab: -2; S1P4 antagonist: -18; MDM2 E3 inh: -4

Results for CC1CN(CC(O)COc2ccc(C(=O)c3ccccc3)cc2)CC(C)O1 (stereo not given) ?
S1P3 antag: -2; S1P4 ag: 3; L major viab: 79*; S1P4 antagonist: -18; MDM2 E3 inh: -29

How did CCCCCCCn1c2c(c(=N)c3c1CCC3)CCCC2 do in these assays?
S1P3 antag: -15; S1P4 ag: 0; L major viab: 100*; S1P4 antagonist: -17; MDM2 E3 inh: -41

What do the screens show for `Cc1cc(C)c2cc(C#N)c(N3CCCC3)nc2c1`?
S1P3 antag: 0; S1P4 ag: -1; L major viab: 1; S1P4 antagonist: -3; MDM2 E3 inh: 19

What do the screens show for `Cc1cc2ccccn2c1C(=O)c1cc([N+](=O)[O-])cc([N+](=O)[O-])c1`?
S1P3 antag: -18; S1P4 ag: -2; L major viab: 100*; S1P4 antagonist: 4; MDM2 E3 inh: -9

How did COc1ccc(-c2csc(NC(=O)c3ccccc3NS(=O)(=O)c3ccc(F)c(F)c3)n2)cc1 do in these assays?
S1P3 antag: -7; S1P4 ag: -4; L major viab: 49; S1P4 antagonist: 4; MDM2 E3 inh: -44

Results for COc1ccc(NC(=O)N2c3ccc(OC)cc3C(C)=CC2(C)C)cc1 ?
S1P3 antag: -5; S1P4 ag: 6; L major viab: 30; S1P4 antagonist: 17; MDM2 E3 inh: 6

Results for CCC(CO)NCc1ccc(Br)cc1 (stereo not given) ?
S1P3 antag: 11; S1P4 ag: 2; L major viab: 0; S1P4 antagonist: -28; MDM2 E3 inh: -17
